Results from ChEMBL document CHEMBL4400530, “Synthesis and structure-activity relationship studies of water-soluble β-cyclodextrin-glycyrrhetinic acid conjugates as potential anti-influenza virus agents” (Eur J Med Chem, 2019).
Converted amounts (≈) assume the structure as drawn. The source made the active and inactive calls. No cut-off for these calls is given here.

Assays:
[1] = tested on: Human gammaherpesvirus 4; assay: Antiviral activity against EBV infected in human Raji cells assessed as reduction in viral genome copy numbers by qRT-PCR analysis; assay type: functional, organism-based; settings: human gammaherpesvirus 4, Raji
[2] = tested on: Human alphaherpesvirus 1; assay: Antiviral activity against […] Herpes simplex virus 1 B2006 infected in African green monkey Vero cells assessed as reduction in viral titer after 72 hrs by crystal violet staining based assay; assay type: functional, organism-based; settings: Human alphaherpesvirus 1, B2006, Vero
[3] = tested on: Human alphaherpesvirus 1; assay: Antiviral activity against […] Herpes simplex virus 1 KOS infected in African green monkey Vero cells assessed as reduction in viral titer after 72 hrs by crystal violet staining based assay; assay type: functional, organism-based; settings: Human alphaherpesvirus 1, strain KOS
[4] = tested on: Influenza A virus; assay: Antiviral activity against Influenza A virus (A/WSN/33(H1N1)) infected in MDCK cells assessed as reduction in virus-induced cytopathic effect at 50 uM after 40 hrs by CellTiter-Glo assay; assay type: functional, organism-based; settings: A/WSN/1933(H1N1)
Method in brief: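 MDCK cells seeded, grown overnight, then infected with A/WSN/33 (H1N1) at MOI 0.1 in DMEM with 1% FBS, 2 μg/mL TPCK-treated trypsin and test compound (final DMSO 1%). Compounds screened at a single 50 μM concentration. Incubation 40 h, then viability read by CellTiter-Glo luminescence. Oseltamivir positive control, DMSO negative control. Virus stock titres determined in MDCK cells by Reed and Muench.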

[5] = tested on: MDCK; assay: Cytotoxicity against MDCK cells assessed as effect on cell viability at 50 uM measured after 36 hrs by CellTiter-Glo assay; assay type: cell-based, Canis lupus familiaris; settings: dog
Method in brief: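 MDCK cells (1 × 10⁴ per well) left to adhere 24 h at 37 °C, 5% CO₂. Medium then replaced with fresh medium containing compound at 50 μM, in triplicate. Controls received medium with 1% DMSO. Plates incubated 36 h at 37 °C, 5% CO₂, then viability read by CellTiter-Glo luminescence.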

[6] = Solubility of the compound in water; assay type: physicochemical; settings: buffer
[7] = Lipophilicity, log P of the compound; assay type: physicochemical; settings: octanol/water
Method in brief: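 Calculated value (AlogP, Ghose and Crippen octanol–water partition coefficient at 25 °C), computed in silico rather than measured.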

| Compound | Activity [4] | Activity [5] | also measured |
| --- | --- | --- | --- |
| CC1(C)[C@@H](O[C@H]2O[C@H](C(=O)O)[C@@H](O)[C@H](O)[C@H]2O[C@@H]2O[C@H](C(=O)O)[C@@H](O)[C@H](O)[C@H]2O)CC[C@]2(C)[C@H]3C(=O)C=C4[C@@H]5C[C@@](C)(C(=O)O)CC[C@]5(C)CC[C@@]4(C)[C@]3(C)CC[C@@H]12 [GLYCYRRHIZIN] |  |  | EC50 [1]: 30 µM |
| CC(O)CNC(=O)[C@@]1(C)CC[C@]2(C)CC[C@]3(C)C(=CC(=O)[C@@H]4[C@@]5(C)CC[C@H](O)C(C)(C)[C@@H]5CC[C@]43C)[C@@H]2C1 (stereo not given in full) |  |  | EC50 [2]: 4.95 µM; EC50 [3]: 4.95 µM |
| CC(=O)OC[C@H]1O[C@@H]2O[C@H]3[C@H](OC(C)=O)[C@@H](OC(C)=O)[C@@H](O[C@H]4[C@H](OC(C)=O)[C@@H](OC(C)=O)[C@@H](O[C@H]5[C@H](OC(C)=O)[C@@H](OC(C)=O)[C@@H](O[C@H]6[C@H](OC(C)=O)[C@@H](OC(C)=O)[C@@H](O[C@H]7[C@H](OC(C)=O)[C@@H](OC(C)=O)[C@@H](O[C@H]8[C@H](OC(C)=O)[C@@H](OC(C)=O)[C@@H](O[C@H]1[C@H](OC(C)=O)[C@H]2OC(C)=O)O[C@@H]8COC(C)=O)O[C@@H]7COC(C)=O)O[C@@H]6COC(C)=O)O[C@@H]5Cn1cc(COCCOCCOCCOCCNC(=O)[C@@]2(C)CC[C@]5(C)CC[C@]6(C)C(=CC(=O)[C@@H]7[C@@]8(C)CC[C@H](O)C(C)(C)[C@@H]8CC[C@]76C)[C@@H]5C2)nn1)O[C@@H]4COC(C)=O)O[C@@H]3COC(C)=O | Active | Non-Toxic |  |
| CC1(C)[C@@H](O)CC[C@]2(C)[C@H]3C(=O)C=C4[C@@H]5C[C@@](C)(C(=O)NCCOCCOCCOCCOCc6cn(C[C@H]7O[C@@H]8O[C@H]9[C@H](O)[C@@H](O)[C@@H](O[C@H]%10[C@H](O)[C@@H](O)[C@@H](O[C@H]%11[C@H](O)[C@@H](O)[C@@H](O[C@H]%12[C@H](O)[C@@H](O)[C@@H](O[C@H]%13[C@H](O)[C@@H](O)[C@@H](O[C@H]%14[C@H](O)[C@@H](O)[C@@H](O[C@H]7[C@H](O)[C@H]8O)O[C@@H]%14CO)O[C@@H]%13CO)O[C@@H]%12CO)O[C@@H]%11CO)O[C@@H]%10CO)O[C@@H]9CO)nn6)CC[C@]5(C)CC[C@@]4(C)[C@]3(C)CC[C@@H]12 | Active | Non-Toxic |  |
| CC(=O)OC[C@H]1O[C@@H]2O[C@H]3[C@H](OC(C)=O)[C@@H](OC(C)=O)[C@@H](O[C@H]4[C@H](OC(C)=O)[C@@H](OC(C)=O)[C@@H](O[C@H]5[C@H](OC(C)=O)[C@@H](OC(C)=O)[C@@H](O[C@H]6[C@H](OC(C)=O)[C@@H](OC(C)=O)[C@@H](O[C@H]7[C@H](OC(C)=O)[C@@H](OC(C)=O)[C@@H](O[C@H]8[C@H](OC(C)=O)[C@@H](OC(C)=O)[C@@H](O[C@H]1[C@H](OC(C)=O)[C@H]2OC(C)=O)O[C@@H]8COC(C)=O)O[C@@H]7COC(C)=O)O[C@@H]6COC(C)=O)O[C@@H]5Cn1cc(COCCOCCOCCOCCOCCOCCNC(=O)[C@@]2(C)CC[C@]5(C)CC[C@]6(C)C(=CC(=O)[C@@H]7[C@@]8(C)CC[C@H](O)C(C)(C)[C@@H]8CC[C@]76C)[C@@H]5C2)nn1)O[C@@H]4COC(C)=O)O[C@@H]3COC(C)=O | Active | Non-Toxic |  |
| CC(=O)OC[C@H]1O[C@@H]2O[C@H]3[C@H](O)[C@@H](O)[C@@H](O[C@H]4[C@H](O)[C@@H](O)[C@@H](O[C@H]5[C@H](O)[C@@H](O)[C@@H](O[C@H]6[C@H](O)[C@@H](O)[C@@H](O[C@H]7[C@H](O)[C@@H](O)[C@@H](O[C@H]8[C@H](O)[C@@H](O)[C@@H](O[C@H]1[C@H](O)[C@H]2O)O[C@@H]8CO)O[C@@H]7CO)O[C@@H]6CO)O[C@@H]5CO)O[C@@H]4CO)O[C@@H]3Cn1cc(CN2CCN(CCNC(=O)[C@@]3(C)CC[C@]4(C)CC[C@]5(C)C(=CC(=O)[C@@H]6[C@@]7(C)CC[C@H](O)C(C)(C)[C@@H]7CC[C@]65C)[C@@H]4C3)CC2)nn1 | inactive | Non-Toxic |  |
| CC(=O)OC[C@H]1O[C@@H]2O[C@H]3[C@H](OC(C)=O)[C@@H](OC(C)=O)[C@@H](O[C@H]4[C@H](OC(C)=O)[C@@H](OC(C)=O)[C@@H](O[C@H]5[C@H](OC(C)=O)[C@@H](OC(C)=O)[C@@H](O[C@H]6[C@H](OC(C)=O)[C@@H](OC(C)=O)[C@@H](O[C@H]7[C@H](OC(C)=O)[C@@H](OC(C)=O)[C@@H](O[C@H]8[C@H](OC(C)=O)[C@@H](OC(C)=O)[C@@H](O[C@H]1[C@H](OC(C)=O)[C@H]2OC(C)=O)O[C@@H]8COC(C)=O)O[C@@H]7COC(C)=O)O[C@@H]6COC(C)=O)O[C@@H]5Cn1cc(CN2CCN(CCNC(=O)[C@@]5(C)CC[C@]6(C)CC[C@]7(C)C(=CC(=O)[C@@H]8[C@@]9(C)CC[C@H](O)C(C)(C)[C@@H]9CC[C@]87C)[C@@H]6C5)CC2)nn1)O[C@@H]4COC(C)=O)O[C@@H]3COC(C)=O | inactive | Non-Toxic |  |
| CC1(C)[C@@H](O)CC[C@]2(C)[C@H]3C(=O)C=C4[C@@H]5C[C@@](C)(C(=O)NCc6cn(C[C@H]7O[C@@H]8O[C@H]9[C@H](O)[C@@H](O)[C@@H](O[C@H]%10[C@H](O)[C@@H](O)[C@@H](O[C@H]%11[C@H](O)[C@@H](O)[C@@H](O[C@H]%12[C@H](O)[C@@H](O)[C@@H](O[C@H]%13[C@H](O)[C@@H](O)[C@@H](O[C@H]%14[C@H](O)[C@@H](O)[C@@H](O[C@H]7[C@H](O)[C@H]8O)O[C@@H]%14CO)O[C@@H]%13CO)O[C@@H]%12CO)O[C@@H]%11CO)O[C@@H]%10CO)O[C@@H]9CO)nn6)CC[C@]5(C)CC[C@@]4(C)[C@]3(C)CC[C@@H]12 | Active | Non-Toxic |  |
| CC1(C)[C@@H](O)CC[C@]2(C)[C@H]3C(=O)C=C4[C@@H]5C[C@@](C)(C(=O)O)CC[C@]5(C)CC[C@@]4(C)[C@]3(C)CC[C@@H]12 [ENOXOLONE] |  |  | solubility [6]: 10.6 µg/mL (≈ 22.5 µM); EC50 [1]: 4 µM; logP [7]: 6.75 |
| CC1(C)[C@@H](OCc2cn(C[C@H]3O[C@@H]4O[C@H]5[C@H](O)[C@@H](O)[C@@H](O[C@H]6[C@H](O)[C@@H](O)[C@@H](O[C@H]7[C@H](O)[C@@H](O)[C@@H](O[C@H]8[C@H](O)[C@@H](O)[C@@H](O[C@H]9[C@H](O)[C@@H](O)[C@@H](O[C@H]%10[C@H](O)[C@@H](O)[C@@H](O[C@H]3[C@H](O)[C@H]4O)O[C@@H]%10CO)O[C@@H]9CO)O[C@@H]8CO)O[C@@H]7CO)O[C@@H]6CO)O[C@@H]5CO)nn2)CC[C@]2(C)[C@H]3C(=O)C=C4[C@@H]5C[C@@](C)(C(=O)O)CC[C@]5(C)CC[C@@]4(C)[C@]3(C)CC[C@@H]12 | Active | Non-Toxic |  |
